LEDGF integ inh: blocks HIV-1 LEDGF/p75-dependent DNA integration; TR-FRET IN-LEDGF/p75 DNA integration, Eu/Cy5; inhibition, % at 3.7 µM; actives 0.64% (n = 370,000); AID 743269;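 active = inhibition above the screen-wide mean plus 3 SD, cut at about 13% in these data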;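 note: signal is the Cy5 over europium emission ratio at 671 and 618 nm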
HCV core dimer: HCV core protein dimerization inhibition | actives 0.33% (n = 300,000) | AID 1899 | inhibition, % at 5 µM | TR-FRET GST/Flag-core106 dimerization, 1536-well;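 active = inhibition above the mean of all tested compounds plus 3 SD, set per screening campaign, cut at about 45% in these data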
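Assay system: Tagged HCV core106 pair (GST and Flag) | Buffer or medium: KF-containing HEPES buffer, pH 7.45, DTT, CHAPS, BSA | Also added: Eu donor and XL665 acceptor anti-tag antibodies | Dosing: One concentration, 5 µM, in 0.5% DMSO | Timing: 4 h at 22.5 °C | Technique: TR-FRET 671 and 617 nm emission | Repeats: Singlicate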
MBD2 inh: MBD2-methylated oligo binding inhibition | Q9UBB5 | TR-FRET, MBD2 binding to methylated oligonucleotide | inhibition, % at 4.4 µM | actives 0.31% (n = 370,000); in the data active = inhibition above about 13%
Target sequence (Q9UBB5 whole entry, looked up): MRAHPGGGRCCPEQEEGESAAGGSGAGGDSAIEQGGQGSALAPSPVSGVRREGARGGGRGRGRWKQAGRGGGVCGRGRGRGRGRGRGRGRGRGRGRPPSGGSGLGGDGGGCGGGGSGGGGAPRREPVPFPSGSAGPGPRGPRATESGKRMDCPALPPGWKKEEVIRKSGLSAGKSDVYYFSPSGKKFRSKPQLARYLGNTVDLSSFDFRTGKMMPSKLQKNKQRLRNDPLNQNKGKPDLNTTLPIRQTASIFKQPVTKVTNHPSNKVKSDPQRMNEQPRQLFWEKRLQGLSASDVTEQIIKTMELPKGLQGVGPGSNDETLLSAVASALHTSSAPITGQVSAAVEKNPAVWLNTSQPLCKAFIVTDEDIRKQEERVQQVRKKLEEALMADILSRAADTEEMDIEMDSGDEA
TDP2 inh: blocks human TDP2 phosphodiesterase activity. actives 0.34% (n = 370,000). AID 720702. inhibition, % at 12.8 µM. O95551. recombinant TDP2, T5PNP hydrolysis, p-nitrophenol absorbance 415 nm;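 active = inhibition above the mean of all tested compounds plus 3 SD, set per campaign, cut at about 25% in these data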
Target sequence (O95551 whole entry, looked up): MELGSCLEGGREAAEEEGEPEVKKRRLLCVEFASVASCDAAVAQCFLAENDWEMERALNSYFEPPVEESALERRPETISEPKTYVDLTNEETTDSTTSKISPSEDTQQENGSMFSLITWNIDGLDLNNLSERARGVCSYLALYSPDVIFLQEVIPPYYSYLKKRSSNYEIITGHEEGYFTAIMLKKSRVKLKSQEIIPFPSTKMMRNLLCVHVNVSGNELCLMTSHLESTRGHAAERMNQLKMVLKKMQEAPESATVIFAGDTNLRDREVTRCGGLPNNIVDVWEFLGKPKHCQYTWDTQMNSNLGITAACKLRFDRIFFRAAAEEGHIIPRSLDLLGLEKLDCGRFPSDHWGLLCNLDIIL
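Test system: human TDP2 enzyme; Input: 120 nM TDP2 per well; Buffer or medium: Mg2+-containing Tris-HCl buffer, pH 7.5; Reagent: 5 mM T5PNP; Dosing: 12.8 µM single point, 1% DMSO; Incubation: reaction 2 h, 37 °C; Detection: p-Nitrophenol epi absorbance; Read-out: % inhibition relative to enzyme-containing and enzyme-free wells; Replicates: single well per compound.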
UHRF1 MBD2 ctr: UHRF1 methyl-DNA binding inhibition; Q96T88; UHRF1 binding to methylated oligo, TR-FRET; inhibition, % at 4.4 µM; actives 0.75% (n = 370,000); AID 687016; in the data active = inhibition above about 21%;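 note: UHRF1 SRA domain binding a hemimethylated CpG hairpin DNA probe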
IN multimer act: counter-screen for LEDGF/p75 integration inhibitors: HIV-1 integrase multimerization activators | shares compounds with LEDGF integ inh | TR-FRET HIV-1 integrase multimerization, biochemical | activation, % at 7.7 µM | actives 17% (n = 2,000) | AID 1053131; in the data active = activation above about 8.9%
TR-FRET interf: TR-FRET optical interference, LEDGF/p75 integration counter-screen; 2,000 tested, under 10 active; inhibition, % at 7.7 µM; AID 1053135; TR-FRET optical interference counterscreen, HIV-1 IN multimerization; shares compounds with LEDGF integ inh;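 active = inhibition above the mean over all tested compounds plus 3 SD, which no compound reached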
LEDGF integ conf: confirmation of HIV-1 LEDGF/p75-dependent integration inhibitors | actives 36% (n = 2,000) | inhibition, % at 3.7 µM | TR-FRET LEDGF/p75-dependent HIV-1 integration, biochemical | shares compounds with LEDGF integ inh; in the data active = inhibition above about 14%
A number is an active result; 0 = inactive; - = not tested or not shown. Rows were chosen to be rich in hits. Some 1.8% of all compounds tested hit in one or more screens of this group.

SMILES | LEDGF integ inh | HCV core dimer | MBD2 inh | TDP2 inh | UHRF1 MBD2 ctr | IN multimer act | TR-FRET interf | LEDGF integ conf
Oc1ccc(/C=N/Nc2ncnc3c2ncn3Cc2ccccc2)cc1O | 18 | 0 | 0 | 0 | 0 | 57 | 0 | 66
Cc1cccc(NC(=O)COC(=O)[C@@H]2CCCN2C(=O)c2cccs2)c1 | 28 | - | 0 | 0 | 0 | 0 | 0 | 0
CC(=O)Nc1ccccc1O | 0 | 0 | 0 | 0 | 0 | - | - | -
COC(=O)[C@]1(C)N[C@H](CN(C)S(=O)(=O)c2ccc(C(F)(F)F)cc2)[C@@H]2C(=O)N(C)C(=O)[C@@H]21 | 36 | - | 0 | 0 | 0 | 0 | 0 | 0
COc1cccc(C(=O)NCC2CCCN(C(=O)Cc3cccc(C)c3)C2)c1OC (configuration not stated) | 0 | - | 0 | 0 | 0 | - | - | -
N=C1/C(=C/c2coc3ccccc3c2=O)C(=O)N=C2SC(c3ccco3)=NN12 | - | 0 | - | - | - | - | - | -
Cc1cc(/C=C2\SC(=S)NC2=O)c(C)[nH]1 | 34 | 0 | 0 | 0 | 0 | 12 | 0 | 0
CC(=O)Oc1ccc2occ(C(=O)c3cccs3)c2c1 | 0 | 0 | 0 | 0 | 0 | - | - | -
COc1cc2cc3c(N)c(C(=O)NCc4ccco4)sc3nc2cc1OC | - | 0 | - | - | - | - | - | -
Clc1ccc(-c2ccc(-c3nn4c(-c5ccco5)nnc4s3)o2)cc1 | 0 | 0 | 0 | 0 | 0 | - | - | -
O=C(CN1CCCc2ccccc21)NCc1ccc(Cl)cc1 | 0 | - | 0 | 0 | 0 | - | - | -
CCOC(=O)c1oc2c(O)c(O)ccc2c(=O)c1-c1nncn1-c1ccccc1 | 45 | 0 | 0 | 0 | 0 | 0 | 0 | 40
CCC1=NN2C(=N)/C(=C\c3cccn3-c3c(C)cccc3C)C(=O)N=C2S1 | 0 | 0 | 0 | 0 | 0 | - | - | -
Cc1nc2sc(C(c3ccco3)N3CCC(C)CC3)c(O)n2n1 (configuration not stated) | 13 | 0 | 0 | 0 | 0 | 0 | 0 | 0
O=C1C(=Cc2ccco2)CCCC1=Cc1ccco1 | 61 | - | 15 | 0 | 52 | 0 | 0 | 58
C=CCN1C(=O)[C@H](CC(=O)N2CCN(C(=O)c3ccco3)CC2)[C@@]2(C(=O)OCC)CCCC=C12 | 0 | - | 0 | 0 | 0 | - | - | -
Cc1cc2c(cc1C)C(=O)C(Br)=C(N)C2=O | 0 | - | 0 | 0 | 0 | - | - | -
O=C1c2nc3cc(-c4ccco4)[nH]n3c(=O)c2CN1C1CCCCC1 | 18 | 0 | 0 | 0 | 0 | 0 | 0 | 0
O=C1OC(Nc2cc(Br)cc3cccnc23)c2ccccc21 (configuration not stated) | 54 | 0 | 0 | 79 | 0 | 0 | 0 | 74
COc1ccccc1OCCSc1nnnn1-c1ccc(C)cc1 | 37 | 0 | 0 | 0 | 0 | 0 | 0 | 0
CCCCC(=O)NNC(=O)CC(=O)Nc1ccccc1C(=O)O | 0 | 0 | 0 | 0 | 0 | - | - | -
O=C(CCN1CCN(c2ccccc2)CC1)N/N=C/c1ccc(O)c(O)c1O | 42.0 | - | 0 | 0 | 26.7 | 49.0 | 0 | 72.8
O=C1C=CC(=O)c2c(O)c(N3CCN(CCOCCO)CC3)c(Br)c(O)c21 | 50 | - | 0 | 0 | 40 | 99 | 0 | 83
CN(C)C=Nc1ccc(Cn2cnc3nc4ccc(Cl)cc4cc3c2=O)cc1 | 0 | - | 0 | 0 | 0 | - | - | -
Cc1nc2ccc(S(=O)(=O)NCC(=O)NCc3cccs3)cc2s1 | 0 | - | 0 | 0 | 0 | - | - | -
SMILES | LEDGF integ inh | HCV core dimer | MBD2 inh | TDP2 inh | UHRF1 MBD2 ctr | IN multimer act | TR-FRET interf | LEDGF integ conf
CC1=NN(c2cccc(C(=O)O)c2)C(=O)/C1=C\C=C/c1ccccc1 | 16 | - | 0 | 0 | 0 | 0 | 0 | 16
CC1=NN(c2ccc(C)cc2)C(=O)/C1=C\C=C\c1ccccc1 | 0 | 0 | 0 | 0 | 0 | - | - | -
CCOC(=O)c1c(C)[nH]c(N=Nc2cc(C(=O)O)cc(C(=O)O)c2)c1C | 13.7 | 0 | 0 | 0 | 0 | 0 | 0 | 0
CCCCNC(=O)NCCCN1CCN(c2ccc(F)cc2)CC1 | 0 | - | 0 | 0 | 0 | - | - | -
COc1ccc(C(=O)OCCN2CCN(C3CN(Cc4cn(Cc5cccc(C)c5)nn4)S(=O)(=O)C3)CC2)cc1OC (configuration not stated) | 0 | - | 0 | 0 | 0 | - | - | -
COc1cc2cc3c(N)c(C(=O)Nc4sc(C)c(C)c4C#N)sc3nc2cc1OC | 15.0 | 0 | 0 | 0 | 0 | 26.6 | 0 | 45.7
O=C1OC(Nc2ncccn2)c2ccccc21 (configuration not stated) | 0 | 0 | 0 | 0 | 0 | - | - | -
S=C(Nc1ccccc1Cl)OCCN1CCCC12CCC(c1ccccc1)CC2 (configuration not stated) | 0 | - | 0 | 0 | 0 | - | - | -
COc1ccc(-c2cc(-c3nnc(SCC(=O)Nc4ccccc4-c4ccccc4)n3N)[nH]n2)cc1 | 0 | - | 0 | 0 | 0 | - | - | -
Cc1cc(O)c(N=Cc2cc3c(cc2[N+](=O)[O-])OCO3)cc1C | 19 | 0 | 0 | 0 | 0 | 0 | 0 | 0
COc1cccc(S(=O)(=O)N(C)C[C@@H]2OCc3cnnn3CCCC(=O)N([C@H](C)CO)C[C@H]2C)c1 | 0 | - | 0 | 0 | 0 | - | - | -
Cc1nc2sc(C(c3ccco3)N3CCN(c4ccccc4)CC3)c(O)n2n1 (configuration not stated) | 0 | 0 | 0 | 0 | 0 | - | - | -
c1cncc(-c2nc(NCCCn3ccnc3)c3ccccc3n2)c1 | 0 | 0 | 0 | 0 | 0 | - | - | -
O=Cc1coc2ccc3ccccc3c2c1=O | 16 | 0 | 0 | 0 | 0 | 0 | 0 | 54
Cc1nn(-c2ccccc2)c2sc(C(=O)NCCc3ccccc3)cc12 | 0 | - | 0 | 0 | 0 | - | - | -
Cc1nc2sc(C(c3ccco3)N3CCN(c4cccc(Cl)c4)CC3)c(O)n2n1 (configuration not stated) | 20 | 0 | 0 | 0 | 0 | 0 | 0 | 0
O=C(COC(=O)/C=C/c1ccco1)NCc1ccccc1 | 0 | 0 | 0 | 0 | 0 | - | - | -
O=C(c1ccccc1)N1CCN(S(=O)(=O)c2ccccc2)CC1 | 44 | 0 | 0 | 0 | 0 | 0 | 0 | 0
O=C(Cc1c(F)cccc1Cl)NCc1cccnc1 | 0 | 0 | 0 | 0 | 0 | - | - | -
Cc1ccc(CNC(=O)/C=C/c2cccs2)cc1 | 25.2 | 0 | 0 | 0 | 0 | 0 | 0 | 0

Screening data (PubChem)
